The M2OR odorant receptor database
Numbering of substitutions follows the chain as printed.

Test system: T1, O13F1 F18S T254M
T1 sequence (whole entry): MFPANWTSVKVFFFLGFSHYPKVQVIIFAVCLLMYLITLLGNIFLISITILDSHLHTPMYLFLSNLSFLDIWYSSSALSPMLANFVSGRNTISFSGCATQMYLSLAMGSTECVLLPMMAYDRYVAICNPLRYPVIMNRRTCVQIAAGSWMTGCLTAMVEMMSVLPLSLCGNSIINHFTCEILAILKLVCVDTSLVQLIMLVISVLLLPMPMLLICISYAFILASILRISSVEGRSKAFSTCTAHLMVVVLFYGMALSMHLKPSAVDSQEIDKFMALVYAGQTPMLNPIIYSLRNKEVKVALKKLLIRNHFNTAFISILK
Settings: stereoisomer not certain
Method in brief: (§1)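 Whether a receptor–molecule pair is responsive (active) rests on the original authors' judgment that its measured signal was statistically different from baseline. Pairs without that judgment are non-responsive (inactive). Sources used varied assay methods, commonly transient luciferase assays in mammalian cell lines.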
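Note: active if original authors judged signal statistically different from baseline.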

Odorant receptor agonist call, inactive:
CC1=C(O)C(=O)OC1C (configuration not stated)
CCC1OC(C)=C(O)C1=O (configuration not stated)
CCC1OC(=O)C(O)=C1C (configuration not stated)
CC1=C(O)C(=O)C(C)O1 (configuration not stated)
Cc1cnc(C)c(C)n1
CC1=NC(C)C(C)S1 (configuration not stated)
CCCC(S)CCOC(C)=O (configuration not stated)

Test system: T2, O13F1 F18S
T2 sequence (whole entry): T1 sequence (whole entry) with M254T
Settings: stereoisomer not certain
Method in brief: as §1

Odorant receptor agonist call, inactive:
CC1=C(O)C(=O)OC1C (configuration not stated)
CCCCCCC=CCCC=O
CCC1OC(C)=C(O)C1=O (configuration not stated)
CCC1OC(=O)C(O)=C1C (configuration not stated)
CC1=C(O)C(=O)C(C)O1 (configuration not stated)
Cc1cnc(C)c(C)n1
CC1=NC(C)C(C)S1 (configuration not stated)
CCCC(S)CCOC(C)=O (configuration not stated)

Test system: T3, O13G1 K46I M146L
T3 sequence (whole entry): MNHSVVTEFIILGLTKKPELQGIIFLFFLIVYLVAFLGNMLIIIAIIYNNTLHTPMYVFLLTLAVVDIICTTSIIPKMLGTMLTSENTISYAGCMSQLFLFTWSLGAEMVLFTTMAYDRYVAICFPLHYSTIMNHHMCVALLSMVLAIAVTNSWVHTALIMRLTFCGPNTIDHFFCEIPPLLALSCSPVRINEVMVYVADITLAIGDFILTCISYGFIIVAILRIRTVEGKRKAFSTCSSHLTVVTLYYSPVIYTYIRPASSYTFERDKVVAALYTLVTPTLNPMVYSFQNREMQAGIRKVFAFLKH
Settings: stereoisomer not certain
Method in brief: as §1

Odorant receptor agonist call, inactive:
CC1=C(O)C(=O)OC1C (configuration not stated)
CCCCCCC=CCCC=O
CCC1OC(C)=C(O)C1=O (configuration not stated)
CCC1OC(=O)C(O)=C1C (configuration not stated)
CC1=C(O)C(=O)C(C)O1 (configuration not stated)
Cc1cnc(C)c(C)n1
CC1=NC(C)C(C)S1 (configuration not stated)
CCCC(S)CCOC(C)=O (configuration not stated)

Test system: T4, O13G1
T4 sequence (whole entry): T3 sequence (whole entry) with I46K, I132V, L146M
Settings: stereoisomer not certain
Method in brief: as §1

Odorant receptor agonist call, inactive:
CC1=C(O)C(=O)OC1C (configuration not stated)
CCCCCCC=CCCC=O
CCC1OC(C)=C(O)C1=O (configuration not stated)
CCC1OC(=O)C(O)=C1C (configuration not stated)
CC1=C(O)C(=O)C(C)O1 (configuration not stated)
Cc1cnc(C)c(C)n1
CC1=NC(C)C(C)S1 (configuration not stated)
CCCC(S)CCOC(C)=O (configuration not stated)

Test system: T5, O13H1 Y266S
T5 sequence (whole entry): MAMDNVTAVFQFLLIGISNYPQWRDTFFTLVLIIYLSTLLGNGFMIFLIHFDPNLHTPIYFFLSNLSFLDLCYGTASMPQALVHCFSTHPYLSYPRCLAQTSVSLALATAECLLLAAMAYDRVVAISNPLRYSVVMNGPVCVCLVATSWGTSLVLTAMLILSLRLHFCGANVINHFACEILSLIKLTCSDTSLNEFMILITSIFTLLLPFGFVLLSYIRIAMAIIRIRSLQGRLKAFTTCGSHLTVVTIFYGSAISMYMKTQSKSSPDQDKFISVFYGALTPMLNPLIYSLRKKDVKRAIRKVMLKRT
Settings: stereoisomer not certain
Method in brief: as §1

Odorant receptor agonist call, inactive:
CC1=C(O)C(=O)OC1C (configuration not stated)
CCCCCCC=CCCC=O
CCC1OC(C)=C(O)C1=O (configuration not stated)
CCC1OC(=O)C(O)=C1C (configuration not stated)
CC1=C(O)C(=O)C(C)O1 (configuration not stated)
Cc1cnc(C)c(C)n1
CC1=NC(C)C(C)S1 (configuration not stated)
CCCC(S)CCOC(C)=O (configuration not stated)

Test system: T6, O13J1
T6 sequence (whole entry): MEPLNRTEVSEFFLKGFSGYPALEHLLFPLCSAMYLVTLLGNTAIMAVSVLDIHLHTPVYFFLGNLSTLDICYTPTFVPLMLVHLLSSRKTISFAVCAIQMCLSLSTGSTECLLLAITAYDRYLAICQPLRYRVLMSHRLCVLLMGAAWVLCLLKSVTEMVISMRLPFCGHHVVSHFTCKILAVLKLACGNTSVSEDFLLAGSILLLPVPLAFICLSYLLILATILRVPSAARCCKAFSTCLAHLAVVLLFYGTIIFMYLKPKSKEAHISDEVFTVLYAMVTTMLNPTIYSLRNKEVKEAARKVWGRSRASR
Settings: stereoisomer not certain
Method in brief: as §1

Odorant receptor agonist call, inactive:
CC1=C(O)C(=O)OC1C (configuration not stated)
CCCCCCC=CCCC=O
CCC1OC(C)=C(O)C1=O (configuration not stated)
CCC1OC(=O)C(O)=C1C (configuration not stated)
CC1=C(O)C(=O)C(C)O1 (configuration not stated)
Cc1cnc(C)c(C)n1
CC1=NC(C)C(C)S1 (configuration not stated)
CCCC(S)CCOC(C)=O (configuration not stated)

Test system: T7, O1440
T7 sequence (whole entry): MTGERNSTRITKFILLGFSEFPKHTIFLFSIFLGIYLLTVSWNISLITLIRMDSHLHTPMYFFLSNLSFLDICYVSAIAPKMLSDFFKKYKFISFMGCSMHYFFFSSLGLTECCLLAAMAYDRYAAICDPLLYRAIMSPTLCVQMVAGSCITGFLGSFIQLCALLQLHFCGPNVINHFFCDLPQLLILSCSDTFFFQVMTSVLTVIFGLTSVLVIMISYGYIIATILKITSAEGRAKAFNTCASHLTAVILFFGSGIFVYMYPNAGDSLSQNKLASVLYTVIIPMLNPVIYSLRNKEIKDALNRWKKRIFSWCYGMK
Settings: stereoisomer not certain
Method in brief: as §1

Odorant receptor agonist call, inactive:
CCCCCCCCCCCCCC(C)=O
C1CCCCCCCCCCCCCC1
O=C1CCCCCCCCCC1
CCC(=O)OCC(C)(C)OC(C)C1CCCC(C)(C)C1 (configuration not stated)
O=C1CCCCCCCCC1
CC1C(C)(C)C2=C(C(=O)CCC2)C1(C)C (configuration not stated)
CCCCCCCC(=O)CCCCCCC

Odorant receptor agonist call, active:
O=C1C=CCCCCCCCCCCCCO1
O=C1CCCCCCC=CCCCCCCC1
CC1CC=CCCCCCCCCCC(=O)C1 (configuration not stated)
O=C1CCCCCC=CCCCCCCCCO1
O=C1CCCC=CCCCCCCCCCC1
O=C1CCCCCCCCCCCCCC1
CC1CC=CCCCCCCCCC(=O)C1 (configuration not stated)
CC(=O)c1c(C)c([N+](=O)[O-])c(C(C)(C)C)c([N+](=O)[O-])c1C
CC1CCCCCCCCCCCC(=O)C1 (configuration not stated)
CC1CCCCCCCCCCCCC(=O)C1 (configuration not stated)
OC1CCCCCCCCCCCCCC1

Test system: T8, O1440
T8 sequence (whole entry): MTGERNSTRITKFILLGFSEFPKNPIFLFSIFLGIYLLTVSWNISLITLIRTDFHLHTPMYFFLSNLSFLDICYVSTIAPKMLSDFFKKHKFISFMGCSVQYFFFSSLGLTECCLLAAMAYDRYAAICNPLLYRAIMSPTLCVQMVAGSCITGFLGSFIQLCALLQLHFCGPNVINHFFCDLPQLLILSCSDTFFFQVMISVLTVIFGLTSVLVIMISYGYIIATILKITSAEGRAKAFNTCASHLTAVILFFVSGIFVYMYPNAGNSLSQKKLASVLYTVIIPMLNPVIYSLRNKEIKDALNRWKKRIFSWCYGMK
Settings: stereoisomer not certain
Method in brief: as §1

Odorant receptor agonist call, active:
CCCCCCCCCCCCCC(C)=O
O=C1C=CCCCCCCCCCCCCO1
O=C1CCCCCCC=CCCCCCCC1
CC1CC=CCCCCCCCCCC(=O)C1 (configuration not stated)
O=C1CCCCCC=CCCCCCCCCO1
O=C1CCCC=CCCCCCCCCCC1
O=C1CCCCCCCCCCCCCC1
CC1CC=CCCCCCCCCC(=O)C1 (configuration not stated)
CC(=O)c1c(C)c([N+](=O)[O-])c(C(C)(C)C)c([N+](=O)[O-])c1C
CC1CCCCCCCCCCCC(=O)C1 (configuration not stated)
CC1CCCCCCCCCCCCC(=O)C1 (configuration not stated)
CC1C(C)(C)C2=C(C(=O)CCC2)C1(C)C (configuration not stated)
OC1CCCCCCCCCCCCCC1

Odorant receptor agonist call, inactive:
C1CCCCCCCCCCCCCC1
O=C1CCCCCCCCCC1
CCC(=O)OCC(C)(C)OC(C)C1CCCC(C)(C)C1 (configuration not stated)
O=C1CCCCCCCCC1
CCCCCCCC(=O)CCCCCCC

Test system: T9, O14A2 I133V
T9 sequence (whole entry): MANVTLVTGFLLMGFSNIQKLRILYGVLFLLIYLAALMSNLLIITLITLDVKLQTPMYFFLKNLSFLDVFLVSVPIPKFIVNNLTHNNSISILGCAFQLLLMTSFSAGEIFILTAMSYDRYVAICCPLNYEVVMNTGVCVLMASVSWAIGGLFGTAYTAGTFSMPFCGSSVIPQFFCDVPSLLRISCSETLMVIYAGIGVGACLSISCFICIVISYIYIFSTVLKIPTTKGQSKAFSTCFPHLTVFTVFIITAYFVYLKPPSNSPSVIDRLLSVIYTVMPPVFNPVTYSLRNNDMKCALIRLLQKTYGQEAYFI
Settings: stereoisomer not certain
Method in brief: as §1

Odorant receptor agonist call, inactive:
CC1=C(O)C(=O)OC1C (configuration not stated)
CCCCCCC=CCCC=O
CCC1OC(C)=C(O)C1=O (configuration not stated)
CCC1OC(=O)C(O)=C1C (configuration not stated)
CC1=C(O)C(=O)C(C)O1 (configuration not stated)
Cc1cnc(C)c(C)n1
CC1=NC(C)C(C)S1 (configuration not stated)
CCCC(S)CCOC(C)=O (configuration not stated)

Test system: T10, O14CZ
T10 sequence (whole entry): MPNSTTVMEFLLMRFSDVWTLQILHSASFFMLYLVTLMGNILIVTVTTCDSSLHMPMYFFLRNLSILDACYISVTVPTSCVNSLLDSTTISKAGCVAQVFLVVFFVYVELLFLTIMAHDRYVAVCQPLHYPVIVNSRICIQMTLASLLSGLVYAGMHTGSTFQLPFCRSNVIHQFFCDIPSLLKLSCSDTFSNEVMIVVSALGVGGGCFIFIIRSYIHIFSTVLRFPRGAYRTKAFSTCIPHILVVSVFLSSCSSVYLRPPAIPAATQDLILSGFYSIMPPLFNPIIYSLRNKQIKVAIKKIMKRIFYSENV
Settings: stereoisomer not certain
Method in brief: as §1

Odorant receptor agonist call, inactive:
CC1=C(O)C(=O)OC1C (configuration not stated)
CCCCCCC=CCCC=O
CCC1OC(C)=C(O)C1=O (configuration not stated)
CCC1OC(=O)C(O)=C1C (configuration not stated)
CC1=C(O)C(=O)C(C)O1 (configuration not stated)
Cc1cnc(C)c(C)n1
CC1=NC(C)C(C)S1 (configuration not stated)
CCCC(S)CCOC(C)=O (configuration not stated)

Test system: T11, O14I1 V36A D50N Y216C
T11 sequence (whole entry): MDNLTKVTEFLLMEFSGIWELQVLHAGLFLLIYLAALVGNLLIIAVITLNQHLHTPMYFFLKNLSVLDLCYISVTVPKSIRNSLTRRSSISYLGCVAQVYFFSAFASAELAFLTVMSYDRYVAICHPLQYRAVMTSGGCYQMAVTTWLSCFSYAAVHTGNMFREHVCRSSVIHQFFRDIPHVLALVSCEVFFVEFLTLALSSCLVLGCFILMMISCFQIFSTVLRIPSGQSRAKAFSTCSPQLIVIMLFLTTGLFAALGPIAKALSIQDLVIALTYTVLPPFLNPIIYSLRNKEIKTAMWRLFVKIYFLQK
Settings: stereoisomer not certain
Method in brief: as §1

Odorant receptor agonist call, inactive:
CC1=C(O)C(=O)OC1C (configuration not stated)
CCCCCCC=CCCC=O
CCC1OC(C)=C(O)C1=O (configuration not stated)
CCC1OC(=O)C(O)=C1C (configuration not stated)
CC1=C(O)C(=O)C(C)O1 (configuration not stated)
Cc1cnc(C)c(C)n1
CC1=NC(C)C(C)S1 (configuration not stated)
CCCC(S)CCOC(C)=O (configuration not stated)
